Assay results as given in publication PMC4065302 (Diabetes Therapy, 2014).

Key:
[1] = Serum IAsp and IDeg pharmacokinetics; type: in vivo, human
In short: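 Subcutaneous abdominal dosing in T1DM subjects: insulin degludec 0.42 U/kg daily Days 1–5, insulin degludec/insulin aspart 0.6 U/kg on Day 6. Aspart was sampled predose to 12 h on Day 6. Degludec was sampled predose on Days 1–5, then to 48 h, plus 72, 96 and 120 h. Serum levels were measured by validated analyte-specific ELISAs; full analysis set n = 22.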

[2] = cited from earlier work
[3] = system: subjects with type 1 diabetes mellitus; assay: Safety and tolerability monitoring; type: in vivo, human; conditions: 22 subjects
In short: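 Adults 18–65 y with T1DM on insulin ≥12 months. Regimen: insulin degludec 0.42 U/kg s.c. once daily (~8 p.m.) Days 1–5, then single insulin degludec/insulin aspart 0.6 U/kg s.c. on Day 6, with bolus insulin aspart as needed. Monitored: treatment-emergent AEs, confirmed hypoglycemia (severe per ADA, or plasma glucose <3.1 mmol/L or blood glucose <2.8 mmol/L), physical exam, vital signs, ECG, labs. Summarized descriptively.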

[4] = acidic pH; no reference given; cited from earlier work
[5] = while IDeg steady state was being attained (Days 1-5)

insulin aspart [IAsp]
AUCIAsp,0–12h (total serum exposure of IAsp in IDegAsp) ([1]; mean, n = 22, serum, ELISA, IDegAsp 0.6 U/kg s.c. (0.18 U/kg IAsp), Day 6): 1,087 pmol h/L
t max,IAsp ([1]; median, n = 22, serum, ELISA, IDegAsp 0.6 U/kg s.c., Day 6): 1.33 h

insulin degludec [IDeg]
time to clinical steady state ([1]; once-daily IDeg 0.42 U/kg s.c.): 2 to 3 days
duration of action [2]: exceeding 42 h
half-life ([2]; no reference given): > 24 h
injection site reactions ([3]; during the trial, s.c. administration): No injection site reactions
treatment-emergent changes in clinical laboratory parameters, vital signs, physical examination or ECG ([3]; following subcutaneous administration): no significant treatment-emergent changes
confirmed hypoglycemic episodes [3, 5]: 22 episodes
subjects with confirmed hypoglycemic episodes [3, 5]: 13 subjects

Insulin glargine
pH at which soluble [4]: 4
